The term IC50 denotes the concentration at which inhibition is half-maximal. The low end stands for greater potency, the high end for weaker potency. A word on the ED50: it is the dose that gives a 50% effect, or the effect in half of the subjects. Read a high ED50 as a need for a large dose.

For assay [1], the target named is GABA-A receptor; anion channel. Put plainly: Displacement of [3H]diazepam binding in rat brain membranes. Format: cell membranes. A general note: In a radioligand displacement assay an active substance lowers the binding of a labelled ligand.
Assay [2] relates to Mus musculus. Put plainly: Effective dose required to prevent convulsions in mice after iv administration of 70 mg/kg of metrazole compound in antipentylene tetrazole test. It is filed as functional. A digest of the protocol: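 Male CF-1 mice, 50–54 days old, tested by a modified Everett–Richards method. Metrazole 70 mg/kg is given iv, and convulsions are scored.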
For assay [3], the species on record is Mus musculus. Put plainly: Effective dose required for […] in mice in rotarod test. It is filed as functional. For orientation: Falling from the rotarod earlier than controls is read as motor impairment.

Compound `Clc1ccc2c(c1)C(c1ccccc1Cl)=NCc1cncnc1-2` gave an IC50 in assay [1] of 1.7 nM. For the same compound, the ED50 in assay [2] came to 0.59 mg/kg; in assay [3] it was 1.4 mg/kg.
The like results for `OC1N=C(c2ccccc2Cl)c2cc(Cl)ccc2-c2ncncc21` (centres undefined) were, in that order, 6.4 nM, 0.74 mg/kg and 4.8 mg/kg.
Taken in the same sequence, the figures for `Oc1ccc(C2=NCc3cncnc3-c3ccc(Cl)cc32)c(Cl)c1` were 100 nM, more than 100 mg/kg and more than 1000 mg/kg.
In turn, `[O-][n+]1cnc2c(c1)CN=C(c1ccccc1Cl)c1cc(Cl)ccc1-2` registered an IC50 in assay [1] of 1.25 nM. In addition, the ED50 in assay [2] amounted to 0.65 mg/kg; in assay [3], 4.9 mg/kg.
For the compound `CN1C(=O)CN=C(c2ccccc2)c2cc(Cl)ccc21` [DIAZEPAM], the ED50 in assay [2] is 1.4 mg/kg; in assay [3], 2.6 mg/kg.

The record behind these values is ChEMBL document CHEMBL1122391, “2-benzazepines. 6. Synthesis and pharmacological properties of the metabolites of 9-chloro-7-(2-chlorophenyl)-5H-pyrimido[5,4-d] [2]benzazepine” (J Med Chem, 1983).
